Measured values: ChEMBL document CHEMBL1143123, “Novel analogs of D-e-MAPP and B13. Part 2: signature effects on bioactive sphingolipids” (2008)
The source made the active and inactive calls. No cut-off for these calls is given here.

Key:
[1] = system: MCF7; assay: Increase in endogenous ceramide level in human MCF7 cells at 10 to 50 uM after 24 hrs; assay type: functional, cell-based
Procedure, shortened: (§1)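 MCF7 cells grown in RPMI 1640 with 10% FCS at 37 °C in 5% CO2. Seeded near 50% density and treated 24 h later with compound in ethanol (0.1% final); controls got ethanol alone. Cells washed in cold PBS and extracted. Cer species, Sph and S1P measured by HPLC-MS/MS (C8 column, positive-ion MRM) against internal standards and calibration curves. Results given as pmol/nmol phospholipid phosphate, relative to ethanol controls.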

[2] = system: MCF7; assay: Decrease in endogenous sphingosine level in human MCF7 cells at 10-50 uM after 24 hrs; assay type: functional, cell-based
Procedure, shortened: (§2)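 MCF7 cells grown in RPMI 1640 with 10% FCS at 37 °C, 5% CO2. Seeded at ~50% density (1×10^6 cells), treated 24 h later with compounds in ethanol (0.1% final); controls got ethanol only. Cells washed in cold PBS and lipids extracted. Cer species and Sph quantified by HPLC-MS/MS (MRM, positive ion) against internal standards and calibration curves. Values given as pmol/nmol phospholipid and compared with ethanol controls.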

[3] = system: MCF7; assay: Decrease in endogenous ceramide level in human MCF7 cells at 10 uM after 24 hrs; assay type: functional; design: scale not given: the % may be the effect or the level left; procedure, shortened: as §2
[4] = system: MCF7; assay: Decrease in endogenous C16-ceramide level in human MCF7 cells at 10 uM after 18 hrs; assay type: functional, cell-based; procedure, shortened: as §2
[5] = system: MCF7; assay: Increase in endogenous C16-ceramide level in human MCF7 cells at >25 uM after 24 hrs; assay type: functional, cell-based; procedure, shortened: as §2
[6] = system: MCF7; assay: Increase in endogenous C24:1-ceramide level in human MCF7 cells at 10 uM within 30 mins; assay type: functional, cell-based; procedure, shortened: as §1
[7] = system: MCF7; assay: Decrease in endogenous C24:1-ceramide level in human MCF7 cells at 10 uM upto 2.5 hrs; assay type: functional, cell-based; procedure, shortened: as §2
[8] = system: MCF7; assay: Increase in endogenous C24-ceramide level in human MCF7 cells at 10 uM within 30 mins; assay type: functional, cell-based; procedure, shortened: as §1
[9] = system: MCF7; assay: Growth inhibition of human MCF7 cells after 48 hrs; assay type: functional, cell-based
[10] = system: MCF7; assay: Decrease in endogenous sphingosine level in human MCF7 cells at 20 uM after 24 hrs; assay type: functional, cell-based; procedure, shortened: as §2
[11] = system: MCF7; assay: Increase in endogenous ceramide level in human MCF7 cells at 50 uM after 24 hrs; assay type: functional; procedure, shortened: as §1
[12] = system: MCF7; assay: Decrease in endogenous C24:1-ceramide level in human MCF7 cells upto 20 uM after 24 hrs; assay type: functional; design: scale not given: the % may be the effect or the level left; procedure, shortened: as §2
[13] = system: MCF7; assay: Decrease in endogenous C24-ceramide level in human MCF7 cells at 10 uM after 18 hrs; assay type: functional, cell-based; procedure, shortened: as §2
[14] = system: MCF7; assay: Increase in endogenous sphingosine level in human MCF7 cells at 10 uM within 30 mins; assay type: functional; procedure, shortened: as §1
[15] = system: MCF7; assay: Decrease in endogenous sphingosine level in human MCF7 cells at 10 uM upto 2.5 hrs; assay type: functional, cell-based; procedure, shortened: as §2
[16] = system: MCF7; assay: Increase in endogenous C16-ceramide level in human MCF7 cells at 10 uM within 30 mins; assay type: functional, cell-based; procedure, shortened: as §2
[17] = system: MCF7; assay: Decrease in endogenous sphingosine level in human MCF7 cells at 50 uM after 24 hrs; assay type: functional; design: scale not given: the % may be the effect or the level left; procedure, shortened: as §2
[18] = system: MCF7; assay: Increase in endogenous C24-ceramide level in human MCF7 cells at 10 uM upto 2.5 hrs; assay type: functional, cell-based; procedure, shortened: as §2
[19] = system: MCF7; assay: Increase in endogenous C24:1-ceramide level in human MCF7 cells at >30 uM after 24 hrs; assay type: functional, cell-based; procedure, shortened: as §1
[20] = system: MCF7; assay: Decrease in endogenous sphingosine level in human MCF7 cells at 5 uM after 24 hrs; design: scale not given: the % may be the effect or the level left
[21] = system: MCF7; assay: Decrease in endogenous C24-ceramide level in human MCF7 cells upto 20 uM after 24 hrs; assay type: functional; design: scale not given: the % may be the effect or the level left; procedure, shortened: as §2
[22] = system: MCF7; assay: Increase in endogenous C24:1-ceramide level in human MCF7 cells at 10 uM after 1 to 2.5 hrs; assay type: functional, cell-based; procedure, shortened: as §1
[23] = system: MCF7; assay: Increase in endogenous sphingosine level in human MCF7 cells upto 10 uM after 24 hrs; assay type: functional, cell-based; procedure, shortened: as §1
[24] = system: MCF7; assay: Increase in endogenous C24-ceramide level in human MCF7 cells at 10 uM after 1 to 2.5 hrs; assay type: functional, cell-based; procedure, shortened: as §2
[25] = system: MCF7; assay: Increase in endogenous sphingosine level in human MCF7 cells at 10 uM after 1 to 2.5 hrs; assay type: functional, cell-based; procedure, shortened: as §1
[26] = system: MCF7; assay: Decrease in endogenous sphingosine level in human MCF7 cells upto 10 uM after 48 hrs; assay type: functional; design: scale not given: the % may be the effect or the level left; procedure, shortened: as §2
[27] = system: MCF7; assay: Increase in endogenous C16-ceramide level in human MCF7 cells at 50 uM after 24 hrs; assay type: functional; procedure, shortened: as §2
[28] = system: MCF7; assay: Decrease in endogenous sphingosine level in human MCF7 cells at 50 uM after 24 hrs; design: scale not given: the % may be the effect or the level left
[29] = system: MCF7; assay: Increase in endogenous sphingosine level in human MCF7 cells at 10 uM after 24 hrs; assay type: functional; procedure, shortened: as §1
[30] = system: MCF7; assay: Decrease in endogenous sphingosine level in human MCF7 cells upto 5 uM after 24 hrs; assay type: functional, cell-based; procedure, shortened: as §2
[31] = system: MCF7; assay: Increase in endogenous C24:1-ceramide level in human MCF7 cells upto 5 uM after 24 hrs; assay type: functional, cell-based; procedure, shortened: as §1
[32] = system: MCF7; assay: Decrease in endogenous C16-ceramide level in human MCF7 cells upto 5 uM after 24 hrs; assay type: functional, cell-based; procedure, shortened: as §2
[33] = system: MCF7; assay: Decrease in endogenous sphingosine level in human MCF7 cells upto 50 uM after 24 hrs; assay type: functional, cell-based; procedure, shortened: as §2
[34] = system: MCF7; assay: Decrease in endogenous sphingosine level in human MCF7 cells at >2.5 uM after 24 hrs; assay type: functional, cell-based; procedure, shortened: as §2
[35] = system: MCF7; assay: Decrease in endogenous C16-ceramide level in human MCF7 cells at 10 uM after 24 hrs; assay type: functional; design: scale not given: the % may be the effect or the level left; procedure, shortened: as §2
[36] = system: MCF7; assay: Decrease in endogenous C24:1-ceramide level in human MCF7 cells at 10 uM; design: scale not given: the % may be the effect or the level left
[37] = system: MCF7; assay: Increase in endogenous ceramide level in human MCF7 cells at >25 uM after 24 hrs; assay type: functional, cell-based; procedure, shortened: as §1
[38] = system: MCF7; assay: Decrease in endogenous C24-ceramide level in human MCF7 cells upto 5 uM after 24 hrs; assay type: functional, cell-based; procedure, shortened: as §2
[39] = system: MCF7; assay: Decrease in endogenous C24-ceramide level in human MCF7 cells at 10 uM after 24 hrs; assay type: functional; design: scale not given: the % may be the effect or the level left; procedure, shortened: as §2
[40] = system: MCF7; assay: Increase in endogenous ceramide level in human MCF7 cells at 1 uM after 24 hrs; assay type: functional; procedure, shortened: as §1
[41] = system: MCF7; assay: Inhibition of endogenous sphingosine level in human MCF7 cells at 10 uM after 2.5 hrs; assay type: functional, cell-based; procedure, shortened: as §1
[42] = system: MCF7; assay: Increase in endogenous C24:1-ceramide level in human MCF7 cells at 10 uM after 5 mins; assay type: functional, cell-based; procedure, shortened: as §1
[43] = system: MCF7; assay: Inhibition of acid ceramidase in human MCF7 cells assessed as enzyme degradation at 10 uM after 5 hrs; assay type: cell-based
[44] = system: MCF7; assay: Increase in endogenous C16-ceramide level in human MCF7 cells at 10 uM after 5 mins; assay type: functional, cell-based; procedure, shortened: as §2
[45] = system: MCF7; assay: Increase in endogenous C14-ceramide level in human MCF7 cells at 1 uM after 24 hrs; assay type: functional, cell-based; procedure, shortened: as §2
[46] = system: MCF7; assay: Increase in endogenous C16-ceramide level in human MCF7 cells at 1 uM after 24 hrs; assay type: functional, cell-based; procedure, shortened: as §2
[47] = system: MCF7; assay: Increase in endogenous C14-ceramide level in human MCF7 cells at 10 uM after 2.5 hrs; assay type: functional; procedure, shortened: as §2
[48] = system: MCF7; assay: Increase in endogenous C14-ceramide level in human MCF7 cells at 10 uM after 5 mins; assay type: functional, cell-based; procedure, shortened: as §2
[49] = system: MCF7; assay: Increase in endogenous C24-ceramide level in human MCF7 cells at 10 uM after 5 mins; assay type: functional, cell-based; procedure, shortened: as §2
[50] = system: MCF7; assay: Increase in endogenous C18-ceramide level in human MCF7 cells at 10 uM after 5 mins; assay type: functional, cell-based; procedure, shortened: as §2
[51] = system: MCF7; assay: Decrease in endogenous sphingosine level in human MCF7 cells at 10 uM within 5 mins; assay type: functional; design: scale not given: the % may be the effect or the level left; procedure, shortened: as §2
[52] = system: MCF7; assay: Increase in endogenous C18-ceramide level in human MCF7 cells at 1 uM after 24 hrs; assay type: functional, cell-based; procedure, shortened: as §2
[53] = system: MCF7; assay: Increase in endogenous C18-ceramide level in human MCF7 cells at 10 uM after 2.5 hrs; assay type: functional; procedure, shortened: as §2
[54] = system: MCF7; assay: Increase in endogenous C16-ceramide level in human MCF7 cells at 10 uM after 2.5 hrs; assay type: functional; procedure, shortened: as §2
[55] = system: MCF7; assay: Decrease in endogenous sphingosine level in human MCF7 cells at 1 uM after 24 hrs; assay type: functional; design: scale not given: the % may be the effect or the level left; procedure, shortened: as §2

With `CCCCCCCCCCCCCC(=O)N[C@@H](C)[C@@H](O)c1ccccc1` the Activity [1] was “inactive” and the Activity [2] was “inactive”.

With `CCCCCCCCCCCCNC(=O)N[C@H](CO)[C@H](O)c1ccc([N+](=O)[O-])cc1` the Activity [3] was 90%, the Activity [4] was “Active” and the Activity [5] was “Active”. The Activity [6] was “Active”, the Activity [7] was “Active” and the Activity [8] was “Active”. The Activity [9] was “Active”, the Activity [10] was “Active” and the Activity [11] was 170%. For the same molecule, the Activity [12] was 80%, the Activity [13] was “Active” and the Activity [14] was “Active”. For the same molecule, the Activity [15] was “Active”, the Activity [16] was “Active” and the Activity [17] was 45%. The Activity [18] was “Active”, the Activity [19] was “Active” and the Activity [20] was 80%. For the same molecule, the Activity [21] was 80%.

In the case of `CCCCCCCCCCCCNC(=O)N[C@H](C)[C@@H](O)c1ccccc1`, the Activity [22] is reported as “Active”, the Activity [23] is reported as “Active” and the Activity [9] is reported as “Active”. For the same molecule, the Activity [11] was 180%, the Activity [24] was “Active” and the Activity [25] was “Active”. The Activity [26] was 25%, the Activity [27] was “Active” and the Activity [28] was 25%. For the same molecule, the Activity [29] was 140%.

With `CCCCCCCCCCCCCC(=O)N[C@H](C)[C@@H](O)c1ccccc1` the Activity [30] was “Active”, the Activity [31] was “Active” and the Activity [32] was “Active”. For the same molecule, the Activity [33] was “Active”, the Activity [34] was “Active” and the Activity [35] was 30%. For the same molecule, the Activity [36] was 30%, the Activity [37] was “Active” and the Activity [38] was “Active”. It also gave an Activity [39] of 30%.

`CCCCCCCCCCCCCCN[C@H](C)[C@@H](O)c1ccccc1.Cl` was tested, and the Activity [40] was 180%, the Activity [41] was “Active” and the Activity [42] was “inactive”. For the same molecule, the Activity [43] was “Active”, the Activity [44] was “Active” and the Activity [45] was “Active”. For the same molecule, the Activity [46] was “Active”, the Activity [47] was 430% and the Activity [48] was “Active”. The Activity [49] was “inactive”, the Activity [50] was “Active” and the Activity [51] was 25%. For the same molecule, the Activity [52] was “Active”, the Activity [53] was 260% and the Activity [54] was 330%. For the same molecule, the Activity [55] was 80%.
